How the values were obtained:
SW-620 = assay: Inhibitory concentration against SW 620 human colon carcinoma cell line; format: functional, cell-based
Method in brief: (§1)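 Monolayer cultures in RPMI-1640 with 10% FBS; sensitive lines from ATCC, drug-resistant sublines from Istituto Tumori of Milan. Cells seeded at about 10% confluency and allowed 24 h to attach and recover. Exposed to varying drug concentrations for 24 h at 37 °C under 5% CO2, washed, then grown 48 h drug-free. Vehicle-matched controls. SRB read-out as %T/C. IC50 taken from dose/effect curve. Triplicate wells, mean of ≥3 independent experiments.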

MCF7 [1] = assay: Inhibitory concentration against MCF-7 human breast carcinoma cell line; format: functional, cell-based; method in brief: as §1
A2780cisR = assay: Inhibitory concentration against A2780 ovarian carcinoma resistant to cisplatin; format: functional, cell-based; conditions: Homo sapiens; method in brief: as §1
[2] = Inhibitory concentration against MeVo melanoma cell line; format: functional, Homo sapiens; method in brief: as §1
KB = assay: Inhibitory concentration against KB epidermal carcinoma cell line; format: functional, cell-based; conditions: Homo sapiens; method in brief: as §1
A2780 [3] = assay: Inhibitory concentration against A2780 ovarian carcinoma cell line; format: functional, cell-based; conditions: Homo sapiens; method in brief: as §1
NCI-H460 = assay: Inhibitory concentration against NCI-H460 lung carcinoma cell line; format: functional, cell-based; conditions: Homo sapiens; method in brief: as §1
LoVo = assay: Inhibitory concentration against LoVo colon carcinoma cell line; format: functional, cell-based; conditions: Homo sapiens; method in brief: as §1
HEp-2 = assay: Inhibitory concentration against Hep-2 epidermal carcinoma cell line; format: functional, cell-based; conditions: Homo sapiens; method in brief: as §1
A549 = assay: Inhibitory concentration against A549 lung carcinoma cell line; format: functional, cell-based; conditions: Homo sapiens; method in brief: as §1
A2780 [4] = assay: Inhibitory concentration against A2780 ovarian carcinoma resistant to doxorubicin; format: functional, cell-based; conditions: Homo sapiens; method in brief: as §1
MCF7 [5] = assay: Inhibitory concentration against MCF-7 human breast carcinoma resistant to doxorubicin; format: functional, cell-based; method in brief: as §1

| SMILES | IC50 (SW-620; Homo sapiens, SW-620) [nM] | IC50 (MCF7 [1]; Homo sapiens, MCF7) [nM] | other results |
| --- | --- | --- | --- |
| CN(C)CCCN1C(=O)NC2(CSC3=C2C(=O)c2ccccc2C3=O)C1=O (single isomer, unassigned; (+)) |  |  | IC50 (SW-620; sw-620): 60 nM |
| CCC(C)N1C(=O)NC2(CSC3=C2C(=O)c2ccccc2C3=O)C1=O (configuration not stated) | 562 | 178 |  |
| NCCN1C(=O)NC2(CSC3=C2C(=O)c2ccccc2C3=O)C1=O (single isomer, unassigned; (+)) |  |  | IC50 (SW-620; sw-620): 34 nM; IC50 (MCF7 [1]; mcf7): 20 nM |
| CCN(CC)CCCN1C(=O)NC2(CSC3=C2C(=O)c2ccccc2C3=O)C1=O (configuration not stated) | 54 | 26 |  |
| CCN1C(=O)NC2(CSC3=C2C(=O)c2ccccc2C3=O)C1=O (configuration not stated) | 203 | 116 |  |
| CN(C)CCCN1C(=O)NC2(CSC3=C2C(=O)c2ccccc2C3=O)C1=O (stereo in doubt; (-)-15) |  |  | IC50 (SW-620; sw-620): 65 nM; IC50 (MCF7 [1]; mcf7): 27 nM |
| CN(C)CCN1C(=O)NC2(CSC3=C2C(=O)c2ccccc2C3=O)C1=O (configuration not stated) | 57 | 32 |  |
| CN(C)CCCN1C(=O)NC2(CSC3=C2C(=O)c2ccccc2C3=O)C1=O (stereo in doubt; 15) | 58 | 19 | IC50 (A2780cisR): 110 nM; IC50 [2]: 250 nM; IC50 (KB): 100 nM; IC50 (A2780 [3]): 68 nM; IC50 (NCI-H460): 260 nM; IC50 (LoVo): 230 nM; IC50 (HEp-2): 170 nM; IC50 (A549): 110 nM; IC50 (A2780 [4]): 130 nM; IC50 (MCF7 [5]): 173 nM |
| CC(C)(C)N1C(=O)NC2(CSC3=C2C(=O)c2ccccc2C3=O)C1=O (configuration not stated) | 900 | 331 |  |
| CCCCN1C(=O)NC2(CSC3=C2C(=O)c2ccccc2C3=O)C1=O (configuration not stated) | 740 | 178 |  |
| NCCN1C(=O)NC2(CSC3=C2C(=O)c2ccccc2C3=O)C1=O (stereo in doubt; 11) | 35 | 22 |  |
| O=C1C2=C(C(=O)c3ccccc31)C1(CS2)NC(=O)N(CCCO)C1=O (configuration not stated) | 119 | 40 |  |
| O=C1C2=C(C(=O)c3ccccc31)C1(CS2)NC(=O)N(CCO)C1=O (configuration not stated) | 198 | 69 |  |
| NCCCN1C(=O)NC2(CSC3=C2C(=O)c2ccccc2C3=O)C1=O (configuration not stated) | 52 | 25 |  |
| NCCCCN1C(=O)NC2(CSC3=C2C(=O)c2ccccc2C3=O)C1=O (configuration not stated) | 68 | 35 |  |
| CCCN1C(=O)NC2(CSC3=C2C(=O)c2ccccc2C3=O)C1=O (configuration not stated) | 379 | 104 |  |
| CN1C(=O)NC2(CSC3=C2C(=O)c2ccccc2C3=O)C1=O (configuration not stated) | 108 | 23 |  |
| CCN(CC)CCN1C(=O)NC2(CSC3=C2C(=O)c2ccccc2C3=O)C1=O (configuration not stated) | 50 | 21 |  |
| COc1cccc2c1C(=O)c1c(O)c3c(c(O)c1C2=O)C[C@@](O)(C(=O)CO)C[C@@H]3O[C@H]1C[C@H](N)[C@H](O)[C@H](C)O1 [DOXORUBICIN] | 178 |  | IC50 (A2780cisR): 6 nM; IC50 [2]: 820 nM; IC50 (KB): 21 nM; IC50 (A2780 [3]): 7 nM; IC50 (NCI-H460): 10 nM; IC50 (LoVo): 33 nM; IC50 (HEp-2): 59 nM; IC50 (A549): 64 nM; IC50 (A2780 [4]): 290 nM |
| NCCN1C(=O)NC2(CSC3=C2C(=O)c2ccccc2C3=O)C1=O (stereo in doubt; (-)-11) |  |  | IC50 (SW-620; sw-620): 47 nM; IC50 (MCF7 [1]; mcf7): 31 nM |

— ChEMBL document CHEMBL1142665, “Synthesis and cytotoxic evaluation of novel spirohydantoin derivatives of the dihydrothieno[2,3-b]naphtho-4,9-dione system” (J Med Chem, 2005)
